The test system of experiment [1] is Rattus norvegicus. Nature of the experiment: Antihypertensive activity after administration of 20 mg/kg dose in spontaneously hypertensive(SH) rats; score is for average value of two animals. The format is functional. In a few lines:
(§1)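 Spontaneously hypertensive rats were scored by the maximum fall in blood pressure: 0, <20 mm; 1, <30 mm; 2, <40 mm; 3, >40 mm Hg.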

The test system of experiment [2] is Canis familiaris. Nature of the experiment: Saluretic property in an anesthetized dog after 5 mg/kg administration. The format is functional, Canis lupus familiaris.
Experiment [3] relates to Rattus norvegicus. Put plainly: Antihypertensive activity after intraperitoneal administration of 20 mg/kg dose in spontaneously hypertensive(SH) rats; score is for average value of two animals. The experiment is classed as functional. In a few lines:
as §1

Experiment [4] deals with Rattus norvegicus. Put plainly: Saluretic property after administration in rats. The experiment is classed as functional. In a few lines: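 Rats were housed three per cage, with three cages per dose. Sodium excreted over the first 5 h was scored from the geometric mean: 0, <2 mequiv; ±, >2; 1, <8; 2, <15; 3, <25; 4, <35; 5, <45; 6, <55 mequiv.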
The test system of experiment [5] is Rattus norvegicus. Put plainly: Antihypertensive activity after administration of 20 mg/kg dose in spontaneously hypertensive(SH) rats; score is for average value of four animals. The format is functional. A digest of the protocol: as §1
Experiment [6] has as its system Rattus norvegicus. Put plainly: Antihypertensive activity after po administration of 5 mg/kg dose in spontaneously hypertensive(SH) rats; Score is for average value of two animals. The format is functional. A digest of the protocol:
as §1

Experiment [7] deals with Rattus norvegicus. Nature of the experiment: Antihypertensive activity after po administration of 20 mg/kg dose in spontaneously hypertensive(SH) rats; Score is for average value of two animals. The format is functional. A digest of the protocol: as §1
Experiment [8] deals with Canis familiaris. Put plainly: Saluretic property in an anesthetized dog after 5 mg/kg po administration; score is for average of two animals. The format is functional, Canis lupus familiaris.
Experiment [9] concerns Rattus norvegicus. Nature of the experiment: Antihypertensive activity after po administration of 5 mg/kg dose in spontaneously hypertensive(SH) rats; score is for average value of two animals. The experiment is classed as functional. A digest of the protocol:
as §1

In experiment [10] the test system is Rattus norvegicus. Put plainly: Antihypertensive activity after intraperitoneal administration of 20 mg/kg dose in spontaneously hypertensive(SH) rats. The format is functional. In a few lines:
as §1

Experiment [11] concerns Rattus norvegicus. Nature of the experiment: Antihypertensive activity after oral administration of 20 mg/kg dose in spontaneously hypertensive(SH) rats. The format is functional. In a few lines:
as §1

Experiment [12] relates to Canis familiaris. Nature of the experiment: Saluretic property in a anesthetized dog after 5 mg/kg oral administration. The format is functional, Canis lupus familiaris.
The test system of experiment [13] is Rattus norvegicus. Put plainly: Antihypertensive activity after administration of 5 mg/kg dose in spontaneously hypertensive(SH) rats; score is for average value of four animals. The experiment is classed as functional. A digest of the protocol:
as §1

For experiment [14], the system named is Rattus norvegicus. Put plainly: Antihypertensive activity after po administration of 0.31 mg/kg dose in spontaneously hypertensive(SH) rats; Score is for average value of six animals. The experiment is classed as functional. In a few lines:
as §1

Experiment [15] has as its system Rattus norvegicus. Put plainly: Antihypertensive activity after po administration of 0.08 mg/kg dose in spontaneously hypertensive(SH) rats; Score is for average value of six animals. The experiment is classed as functional. A digest of the protocol:
as §1

Experiment [16] has as its system Rattus norvegicus. Put plainly: Antihypertensive activity after po administration of 1.25 mg/kg dose in spontaneously hypertensive(SH) rats; Score is for average value of six animals. The experiment is classed as functional. In a few lines: as §1
Experiment [17] relates to Rattus norvegicus. Nature of the experiment: Antihypertensive activity after po administration of 5 mg/kg dose in spontaneously hypertensive(SH) rats; Score is for average value of six animals. The format is functional. In a few lines: as §1
Experiment [18] concerns Canis familiaris. Nature of the experiment: Saluretic property in an average of two anesthetized dog after 5 mg/kg po administration. The experiment is classed as functional, Canis lupus familiaris.
Experiment [19] concerns Rattus norvegicus. Put plainly: Antihypertensive activity after oral administration of 0.31 mg/kg dose in spontaneously hypertensive(SH) rats. The experiment is classed as functional. In a few lines:
as §1

For experiment [20], the system named is Rattus norvegicus. Put plainly: Antihypertensive activity after oral administration of 5 mg/kg dose in spontaneously hypertensive(SH) rats. The format is functional. In a few lines:
as §1

Experiment [21] relates to Rattus norvegicus. Nature of the experiment: Antihypertensive activity after po administration of 20 mg/kg dose in spontaneously hypertensive(SH) rats; score is for average value of six animals. The format is functional. A digest of the protocol:
as §1

In experiment [22] the test system is Rattus norvegicus. Nature of the experiment: Antihypertensive activity after po administration of 0.08 mg/kg dose in spontaneously hypertensive(SH) rats; score is for average value of four animals. The experiment is classed as functional. In a few lines:
as §1

For experiment [23], the system named is Rattus norvegicus. Put plainly: Antihypertensive activity after po administration of 0.31 mg/kg dose in spontaneously hypertensive(SH) rats; score is for average value of four animals. The format is functional. A digest of the protocol:
as §1

Experiment [24] deals with Rattus norvegicus. Put plainly: Antihypertensive activity after po administration of 40 mg/kg dose in spontaneously hypertensive(SH) rats; score is for average value of four animals. The format is functional. In a few lines: as §1
The subject of experiment [25] is Rattus norvegicus. Nature of the experiment: Antihypertensive activity after po administration of 40 mg/kg dose in spontaneously hypertensive(SH) rats; score is for average value of two animals. The experiment is classed as functional. In a few lines:
as §1

Compound `CC1CCC2(CC1)Oc1c(I)cc(C(C)(C)C)cc1C[N+]2(C)C.[I-]` (stereo unspecified) came in with an Antihypertensive score in the experiment on Rattus norvegicus [1] of 0.
For `CN1CCC2(CC1)NCc1cc(C(C)(C)C)cc(I)c1O2`, the Saluretic score in the experiment with Canis familiaris [2] is listed as 5; in the experiment on Rattus norvegicus [4], 4. Further, the Antihypertensive score is listed as 2 in the experiment on Rattus norvegicus [3] and 1 in the experiment on Rattus norvegicus [5].
In the case of `CC(=O)N1CCC2(CC1)Oc1c(I)cc(C(C)(C)C)cc1C[N+]2(C)C.[I-]`, the Saluretic score with Canis familiaris [2] and with Rattus norvegicus [4] was 0 each time. Further, the Antihypertensive score in the experiment on Rattus norvegicus [6] is 0; with Rattus norvegicus [7] it was 2.
The compound `CC(C)(C)c1cc(I)c2c(c1)C[N+](C)(C)C(C)(C)O2.[I-]` came in with an Antihypertensive score with Rattus norvegicus [3] of 0.
`CC(C)(C)c1cc(I)c2c(c1)CNC1(CCSCC1)O2`: the Saluretic score came out at 2 in the experiment with Canis familiaris [8] and 4 in the experiment with Rattus norvegicus [4]. The Antihypertensive score is recorded as 2 in the experiment on Rattus norvegicus [1] and 0 in the experiment with Rattus norvegicus [9].
Consider `CC(C)(C)c1cc(I)c2c(c1)CN(CN1COc3c(I)cc(C(C)(C)C)cc3C1)CO2`, for which, in the experiment with Rattus norvegicus [10], the Antihypertensive score stood at 0.
As to `CC(C)(C)c1cc(I)c2c(c1)C[N+](C)(C)C1(CCC(C(C)(C)C)CC1)O2.[I-]` (stereo unspecified), the values for the Antihypertensive score in the experiment with Rattus norvegicus [10] and with Rattus norvegicus [11] were 2 and 0, respectively. Moreover, the Saluretic score with Rattus norvegicus [4] and with Canis familiaris [12] was 0 each time.
As for `CC(=O)N1CCC2(CC1)NCc1cc(C(C)(C)C)cc(I)c1O2`, the Saluretic score in the experiment with Canis familiaris [2] came out at 4. This compound also yielded an Antihypertensive score in the experiment on Rattus norvegicus [3] of 0.
Turning to `CC(C)(C)c1cc(I)c2c(c1)C[N+](C)(C)CO2.[I-]`, the Antihypertensive score in the experiment with Rattus norvegicus [3] is reported as 2; in the experiment with Rattus norvegicus [9], 0. The same compound came in with a Saluretic score in the experiment on Rattus norvegicus [4] of 0.
Consider `CC(C)(C)c1cc(I)c2c(c1)CNC1(O2)C2CC3CC(C2)CC1C3` (stereo unspecified), for which the Saluretic score in the experiment with Canis familiaris [2] was 0; in the experiment with Rattus norvegicus [4], 3. Further, the Antihypertensive score in the experiment on Rattus norvegicus [13] is given as 0; in the experiment with Rattus norvegicus [1], 2.
Turning to `CC(C)(C)c1cc(Cl)c2c(c1)C[N+](C)(C)C1(CCCCC1)O2.[I-]`, the Antihypertensive score was 0.5 in the experiment on Rattus norvegicus [3] and 0 with Rattus norvegicus [1]. This compound registered a Saluretic score with Rattus norvegicus [4] of 0.
With `CC(C)(C)c1cc(I)c2c(c1)CNC1(CCC(C(=O)O)CC1)O2` (stereo unspecified), the Saluretic score with Canis familiaris [2] worked out at 5; in the experiment with Rattus norvegicus [4], 4. Besides, the Antihypertensive score with Rattus norvegicus [13] and in the experiment on Rattus norvegicus [1] was 2 throughout.
In turn, `CC(C)(C)c1cc(I)c2c(c1)CNC1(CCC(C(C)(C)C)CC1)O2` (stereo unspecified) registered an Antihypertensive score with Rattus norvegicus [10] of 0. Also, the results for the Saluretic score in the experiment on Rattus norvegicus [4] and in the experiment on Canis familiaris [12] were 4 and 5, respectively.
On to `CN1CCC2(CC1)NCc1cc(C(C)(C)C)cc(Cl)c1O2`, for which the Saluretic score stood at 5 with Canis familiaris [2] and 3 with Rattus norvegicus [4]. Further, the Antihypertensive score in the experiment with Rattus norvegicus [5] worked out at 0.
Regarding `CC(C)(C)c1cc(I)c2c(c1)C[N+](C)(C)C1(CCCC1)O2.[I-]`, the Antihypertensive score was 3 with Rattus norvegicus [3] and 0 in the experiment with Rattus norvegicus [1].
With `CC(C)(C)c1cc(I)c(O)c(CN)c1.Cl`, the Antihypertensive score in the experiment with Rattus norvegicus [14] was found to be 1; in the experiment on Rattus norvegicus [15] it was 0; with Rattus norvegicus [16], 2; in the experiment on Rattus norvegicus [17] it was 3. The Saluretic score in the experiment with Canis familiaris [2] and in the experiment with Rattus norvegicus [4] was 6 in each case.
On to `CC1(C)CC(C)(C)CC2(C1)NCc1cc(C(C)(C)C)cc(I)c1O2`, for which the Saluretic score in the experiment with Rattus norvegicus [4] is reported as 4. Besides, the figures for the Antihypertensive score in the experiment on Rattus norvegicus [5] and in the experiment on Rattus norvegicus [9] were 1 and 0, respectively.
In the case of `CC(C)(C)c1cc(I)c2c(c1)CNC1(CCCCCCCCCCC1)O2`, the Saluretic score with Canis familiaris [18] was 2; with Rattus norvegicus [4], 4. Besides, the figures for the Antihypertensive score in the experiment on Rattus norvegicus [5] and in the experiment with Rattus norvegicus [13] were 1 and 0, respectively.
Take `CC(=O)Oc1cc(C(C)(C)C)cc2c1OC1(CCCCC1)[N+](C)(C)C2.[I-]`: the Saluretic score in the experiment with Rattus norvegicus [4] and in the experiment on Canis familiaris [12] was 0 each time. The Antihypertensive score in the experiment with Rattus norvegicus [19] amounted to 1; with Rattus norvegicus [20], 2.
For `CC(C)(C)c1cc(I)c2c(c1)CNC1(O2)C2CC3C(C2)C31` (stereo unspecified), the Antihypertensive score is 2 in the experiment with Rattus norvegicus [21] and 1 with Rattus norvegicus [13]. Besides, the Saluretic score in the experiment with Canis familiaris [2] and in the experiment with Rattus norvegicus [4] was 5 throughout.
In the case of `CC(C)(C)c1cc(I)c2c(c1)C[N+](C)(C)C1(CCCCC1)O2.[I-]`, the Antihypertensive score in the experiment on Rattus norvegicus [22] was determined as 0; with Rattus norvegicus [23] it was 2; with Rattus norvegicus [13], 2. For the same compound, the Saluretic score with Canis familiaris [2] and in the experiment with Rattus norvegicus [4] was 0 throughout.
`CC(C)(C)c1cc(I)c2c(c1)CNC1(CCCCC1)O2`: the values for the Antihypertensive score in the experiment on Rattus norvegicus [24] and in the experiment on Rattus norvegicus [5] were 1 and 0, respectively. Also, the Saluretic score with Canis familiaris [2] and with Rattus norvegicus [4] was 5 throughout.
For `CC(C)(C)c1cc(I)c2c(c1)CNC1(CCN(CCc3ccccc3)CC1)O2`, the Antihypertensive score in the experiment on Rattus norvegicus [21] was found to be 1; in the experiment on Rattus norvegicus [13], 0. For the same compound, the Saluretic score in the experiment on Canis familiaris [2] amounted to 5; in the experiment with Rattus norvegicus [4] it was 4.
On to `CC(C)(C)c1cc(I)c2c(c1)C[N+](C)(C)C1(CCNCC1)O2.[Cl-]`, for which the Saluretic score in the experiment on Canis familiaris [2] and in the experiment with Rattus norvegicus [4] was 0 each time. The Antihypertensive score in the experiment on Rattus norvegicus [3] and with Rattus norvegicus [1] was 0 each time.
Take `CC(C)(C)c1cc(Cl)c2c(c1)CNC1(CCCCC1)O2`: the Saluretic score was 5 in the experiment with Canis familiaris [2] and 3 in the experiment on Rattus norvegicus [4]. Besides, the Antihypertensive score in the experiment with Rattus norvegicus [3] was 0.
For `CC(C)(C)c1cc(I)c2c(c1)CNC1(CCC3(CC1)NCc1cc(C(C)(C)C)cc(I)c1O3)O2` (stereo unspecified), the Saluretic score in the experiment on Rattus norvegicus [4] worked out at 2. Besides, the Antihypertensive score in the experiment on Rattus norvegicus [20] was determined as 0; in the experiment with Rattus norvegicus [11] it was 2.
`CC(C)(C)c1cc(Cl)c(O)c(CN)c1.Cl`: the Saluretic score in the experiment on Canis familiaris [2] is on record as 4; in the experiment on Rattus norvegicus [4] it was 6. Moreover, the Antihypertensive score was 0 with Rattus norvegicus [1] and 2 in the experiment with Rattus norvegicus [25].

(Values after ChEMBL document CHEMBL1122216, “2-(Aminomethyl)phenols, a new class of saluretic agents. 6. Effects of N,O-spiroannulation and subsequent quaternization” (1983).)
